Our source for the cytotoxicity values is ChEMBL document CHEMBL4513216, “Probing the Open Global Health Chemical Diversity Library for Multistage-Active Starting Points for Next-Generation Antimalarials” (ACS Infect Dis, 2020).

SMILES strings stand for the structures.

The data set is described as follows: Toxicity liver stage against HepG2, at 10uM. Format: cell-based. Set-up: test concentration 10 uM, cell line HepG2-A16-CD81EGFP. Particulars: human, HepG2-A16-CD81EGFP cells; read-out: INHIBITION
Put shortly: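 Uninfected HepG2-A16-CD81EGFP cells, 3 × 10^3 per well, 1536-well, plated on prespotted compound at 10 μM final, parasite-free screening media added to match infected plates; puromycin 10 μM positive, DMSO 0.5% negative; run in parallel with 48 h PbLuc assay at 37 °C, 5% CO2; viability by CellTiter-Glo luminescence, normalized to controls.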
Consider `OC1(CN2CCCC2)COCCN(c2nnc(-c3ccccc3)s2)C1` (stereo not given), for which the cytotoxicity at 10 µM is -10.1%.

In the case of `Cc1cc(C(=O)N2CCn3c(COCC4CCCC4)cnc3C2C)on1` (stereo not given), the cytotoxicity at 10 µM turned out to be 3.18%.

On to `OCCN(Cc1cccnc1)c1cnc2ccccc2n1`, for which the cytotoxicity at 10 µM came out at 1.06%.

In the case of `O=S(=O)(C1CC1)N1CC[C@]2(C[C@@H](OCC3CCOCC3)CO2)C1`, the cytotoxicity at 10 µM stood at 8.13%.

For the compound `CC(C)c1ccc2c(c1)CCCN2C(=O)CN(C)S(C)(=O)=O`, the cytotoxicity at 10 µM is 3.78%.

Regarding `CCn1nc2nc(SCC(=O)O)cc(C(F)F)c2c1C`, the cytotoxicity at 10 µM is -3.78%.

`O=C(CSc1ccc2c(c1)OCCO2)NS(=O)(=O)c1cc(F)ccc1F`: the cytotoxicity at 10 µM was -3.47%.

As to `CCC(NC(=O)c1ccco1)c1nc(C(F)(F)F)cs1` (stereo not given), the cytotoxicity at 10 µM is -0.183%.

`Fc1ccc(CN2C[C@@H]3OCCN(CC4CCCO4)[C@@H]3C2)cc1` (stereo not given in full): the cytotoxicity at 10 µM is -86.3%.

Regarding `Cc1nc(C2CCCN2CC(=O)N2CCc3ccccc32)no1` (stereo not given), the cytotoxicity at 10 µM was -19.6%.

For `C=C(C)COCCNC(=O)Nc1cccc(Cn2nc(C)nc2C)c1`, the cytotoxicity at 10 µM was found to be 7.64%.

As for `CCOCc1ncn2c1CN(S(=O)(=O)c1cccc(C)c1)CC2`, the cytotoxicity at 10 µM was -1.33%.

Regarding `CN(C)CCO[C@@H]1CC[C@H]2[C@H]1OCCN2C(=O)COc1ccccc1`, the cytotoxicity at 10 µM is -4.84%.

With `Cc1nc(N(C)C)ncc1C(=O)NCCc1csc(-c2ccncc2)n1`, the cytotoxicity at 10 µM amounted to 1.39%.

As for `NC(=O)c1c[nH]nc1NCc1ccc2c(c1)OCO2`, the cytotoxicity at 10 µM is -2.9%.

As for `CC(C)(C)SCC(=O)Nc1cc(-n2nnnc2C2CC2)ccc1F`, the cytotoxicity at 10 µM is -12%.

In the case of `CN1CCN(CCNC(=O)C(OC2CCCC2)c2ccccc2)CC1` (stereo not given), the cytotoxicity at 10 µM is -9.43%.

`Cc1noc([C@@]23CCO[C@@H]2CCN(C(=O)c2cc(C)[nH]c2C)C3)n1`: the cytotoxicity at 10 µM was 10.4%.

Turning to `O=C(c1cscn1)N1CC[C@H]2[C@@H]1CCC(=O)N2c1ccccc1`, the cytotoxicity at 10 µM is -68.8%.

As to `OCc1cc(C2CCCN2c2ncccn2)n[nH]1` (stereo not given), the cytotoxicity at 10 µM was found to be 8.32%.

For `Cc1nc(C(=O)N2CCN(S(C)(=O)=O)CC2)c(-c2cccc(F)c2)s1`, the cytotoxicity at 10 µM is 1.37%.

As to `O=C1N(Cc2cccc(F)c2F)CCCC1(O)CNCc1ccccn1` (stereo not given), the cytotoxicity at 10 µM is -9.28%.

Turning to `CC(Cn1cccn1)NCc1nc(-c2ccco2)no1` (stereo not given), the cytotoxicity at 10 µM is -2.66%.

As for `O=C(c1cnc(-c2ncccn2)s1)N1CCCC1Cn1cccn1` (stereo not given), the cytotoxicity at 10 µM is -5.97%.

In the case of `c1cnc(N2CCCn3nnc(COCC4CC4)c3C2)nc1`, the cytotoxicity at 10 µM is -4.97%.

On to `CCCNC(=O)c1cccc(CNCc2csc(C(C)(C)C)n2)c1`, for which the cytotoxicity at 10 µM was 12.3%.

`O=C(NCc1ccccc1-n1cccn1)C1CC2(CCNCC2)CN1` (stereo not given): the cytotoxicity at 10 µM was -0.413%.

`CCc1cnc(N2CC3(CCN(Cc4ccsc4)C3)C2)nc1`: the cytotoxicity at 10 µM was determined as 2.98%.

For the compound `O=C(Cc1ccc2c(c1)OCO2)N1CCCN(c2nccs2)CC1`, the cytotoxicity at 10 µM was -11.9%.

As to `COc1cccc(CN(C)C(C)c2ccco2)c1OCCn1ccnc1` (stereo not given), the cytotoxicity at 10 µM is -0.7%.

Take `N[C@@H]1CCC[C@@H](Oc2ccc(F)cc2Oc2cccc(F)c2)[C@@H]1O`: the cytotoxicity at 10 µM is -22.2%.

`CNc1cccc(C2CCCN(C(=O)c3coc(C)n3)C2)n1` (stereo not given): the cytotoxicity at 10 µM is -11.7%.

Consider `COc1ccc2c(c1)OCC(Cc1cc(N3CCCC3)cnn1)C2` (stereo not given), for which the cytotoxicity at 10 µM is -18.1%.

On to `CC(=O)Nc1cccc(C(=O)Nc2cnc3n2CCCC3)c1`, for which the cytotoxicity at 10 µM came to 4.36%.

For the compound `COc1nc(C)c(C(=O)N2CCN(c3ncccc3C)CC2)s1`, the cytotoxicity at 10 µM amounted to 2.87%.

With `Cc1ccc2oc(=O)n(CCC(=O)N3CCC4(CN(C)C(=O)O4)C3)c2c1` (stereo not given), the cytotoxicity at 10 µM was 1.66%.

Consider `CCc1noc(CN(C)Cc2cc3ccc(Cl)cc3[nH]c2=O)n1`, for which the cytotoxicity at 10 µM is 4.92%.

As to `Cc1cnn(CC2CCCCN2C(=O)Cc2csc(C)n2)c1` (stereo not given), the cytotoxicity at 10 µM worked out at 2.26%.

On to `Cc1nc(NC(=O)C(C)N2CCN(c3cnccn3)CC2)sc1C` (stereo not given), for which the cytotoxicity at 10 µM was 4.75%.

Regarding `O=C1CCC2(CCOC2)CN1Cc1nc2ccc(Cl)cc2[nH]1` (stereo not given), the cytotoxicity at 10 µM is 1.9%.

For the compound `COC[C@@H]1CC[C@H]2[C@H](CCN2S(=O)(=O)c2cccc(C)c2)O1`, the cytotoxicity at 10 µM is 3.29%.

`CCc1cnc(C)nc1N1CCS(=O)(=O)CC1`: the cytotoxicity at 10 µM was -43.3%.

For `Cc1cccc(-c2noc(CN3CCCC(Cn4cncn4)C3)n2)c1` (stereo not given), the cytotoxicity at 10 µM was -3.51%.

For `COCCNC(=O)[C@H]1CN(Cc2nccs2)C[C@H]2OCC[C@@H]12`, the cytotoxicity at 10 µM is -11.6%.

In the case of `CC(C)Cn1ccnc1CNC(=O)NC(C)c1nccs1` (stereo not given), the cytotoxicity at 10 µM was -14.3%.

For `CC(Cc1ccco1)NC(=O)Nc1cccnc1` (stereo not given), the cytotoxicity at 10 µM is -6.78%.

For `COC(=O)N1CCN(CCCc2nnnn2-c2ccccc2)CC1`, the cytotoxicity at 10 µM is 14%.

For `O=C(c1cscn1)N1CCc2ncc(Cn3cncn3)n2CC1`, the cytotoxicity at 10 µM is -68.9%.

As for `CC(C)(C)C(=O)N1CCCC(c2ncncc2-c2ccncc2)C1` (stereo not given), the cytotoxicity at 10 µM came to 4.03%.

As to `NC(=O)Cn1ccnc1C1CCCN(Cc2ccccc2OC(F)F)C1` (stereo not given), the cytotoxicity at 10 µM was -22%.

For the compound `Cc1nc(N(C)C)cc(C2(C)CCNCC2)n1`, the cytotoxicity at 10 µM is -6.07%.

As for `Cc1cccc(CCC(=O)N2CCOCC2c2c(C)n[nH]c2C)c1` (stereo not given), the cytotoxicity at 10 µM was -13.3%.

Turning to `CCN(C)S(=O)(=O)N1CCCC(CO)(CC=C(C)C)C1` (stereo not given), the cytotoxicity at 10 µM is -3.41%.

With `Cc1cnn(C2CCCN(C(=O)c3ccc(N4CCCC4)nc3)C2)c1` (stereo not given), the cytotoxicity at 10 µM was -4.77%.

Regarding `CCc1cnc(N2CC[C@@H]3CN(CCC(C)C)S(=O)(=O)[C@@H]3CC2)nc1`, the cytotoxicity at 10 µM was determined as 2.38%.

For the compound `NC(=O)CSc1ccccc1NCc1nc(Cc2ccccc2)no1`, the cytotoxicity at 10 µM was 7.04%.

On to `CN(C)C(=O)c1cnc2n1CCN(Cc1cccc(C#N)c1)C2`, for which the cytotoxicity at 10 µM is -77.3%.

Turning to `c1cc(CN2CCOCC3(C2)CN(Cc2nccs2)CCO3)ccn1` (stereo not given), the cytotoxicity at 10 µM came out at 2.14%.

Consider `CC(CS(C)(=O)=O)N(C)C(=O)NCCCc1ccc(Cl)cc1` (stereo not given), for which the cytotoxicity at 10 µM was 1.8%.

Consider `CNc1ncc(C(=O)N2CCC(c3ccccc3C(=O)O)C2)cn1` (stereo not given), for which the cytotoxicity at 10 µM was -7.67%.

`Cc1cc(C2CCCN2c2ncc(C(N)=O)cc2Cl)no1` (stereo not given): the cytotoxicity at 10 µM was -4.57%.

As to `c1ccc(OCc2noc(CN3CCN(C4CCCC4)CC3)n2)cc1`, the cytotoxicity at 10 µM was -6.66%.

Turning to `Cc1ccc(N2C[C@@H]3CN(C(=O)NC4CCCC4)C[C@]3(C(=O)O)C2)nn1`, the cytotoxicity at 10 µM came to 19.5%.

Turning to `COCc1c(Cl)cccc1NC(=O)NCc1cccc(N(C)C)n1`, the cytotoxicity at 10 µM came out at 0.217%.

In the case of `Cn1c2c(c(=O)n1C)CN(C(=O)c1ccco1)CCC2`, the cytotoxicity at 10 µM worked out at 10.5%.

`COc1cccc(COCC(=O)N2CCCC(N3CCCC3)CC2)c1` (stereo not given): the cytotoxicity at 10 µM is -4.82%.

For `Cc1nc(CN2C(=O)CCC23CCN(Cc2cccn2C)CC3)cs1`, the cytotoxicity at 10 µM came out at 0.676%.

Take `O=C(C1CC(F)(F)C1)N1C[C@@H]2CN(Cc3ccsc3)CCO[C@@H]2C1`: the cytotoxicity at 10 µM was -93.5%.

For `CCc1nccn1C1CCCN(C(=O)c2cc3nc(C)ccc3o2)C1` (stereo not given), the cytotoxicity at 10 µM is -15.5%.

In the case of `CN1Cc2ccccc2NC(=O)C12CCNC2` (stereo not given), the cytotoxicity at 10 µM is 6.75%.

For `CC(C)(C)C(=O)N1C[C@@H](F)[C@@H](OCc2nc3ncccc3[nH]2)C1`, the cytotoxicity at 10 µM is 2.97%.

In the case of `CCS(=O)(=O)N1CCC(c2nccn2Cc2ccccn2)CC1`, the cytotoxicity at 10 µM stood at 6.27%.

As to `N#Cc1ccnc(NCc2cc3n(n2)CCCN(C(=O)C2CCC2)C3)c1`, the cytotoxicity at 10 µM is -135%.

Regarding `Cc1cc(CNc2ccc3nc(C4CC4)sc3c2)no1`, the cytotoxicity at 10 µM worked out at 0.981%.

For the compound `CN(CC(=O)Nc1nc2c(s1)CCCCCC2)C(=O)c1ccco1`, the cytotoxicity at 10 µM was found to be 37.9%.

Take `CC(NC(=O)NCCn1ccnc1)c1ccc2c(c1)NC(=O)CO2` (stereo not given): the cytotoxicity at 10 µM is -7.36%.

On to `Cc1nnc(NC(=O)CN2CCCC(Cn3cncn3)C2)s1` (stereo not given), for which the cytotoxicity at 10 µM turned out to be 1.71%.

Regarding `CS(=O)(=O)N1CCN(C(=O)CCn2cccn2)CC1`, the cytotoxicity at 10 µM was -8.39%.

Turning to `CC(c1ccc(-c2cnc(N)nc2)cc1)N1CCOCC1` (stereo not given), the cytotoxicity at 10 µM came to 1.97%.

In the case of `c1cncc(-c2ccnn2CN2CCC3(CC2)OCCO3)c1`, the cytotoxicity at 10 µM came to 8.19%.

For `CC(=O)Nc1ccc(CNCC(O)c2ccc(C)cc2)cc1` (stereo not given), the cytotoxicity at 10 µM is -0.684%.

As for `COC(=O)Cn1c(=O)[nH]c2cn(-c3ccc(F)cc3)c(=O)n21`, the cytotoxicity at 10 µM was determined as 1.09%.

In the case of `Cc1cccc(CN2C(=O)CO[C@@H]3CN(CCO)C[C@H]32)c1`, the cytotoxicity at 10 µM is -14.1%.

As for `COCC(=O)NC(c1ccc(Cl)cc1)C(F)(F)F` (stereo not given), the cytotoxicity at 10 µM amounted to 6.76%.

As to `Cc1ccc(CN2CC[C@H]3NC(=O)CC[C@@H]32)o1`, the cytotoxicity at 10 µM was -5.28%.

In the case of `CC(C)c1n[nH]c(C2CN(C(=O)COc3ccc(F)cc3)CCO2)n1` (stereo not given), the cytotoxicity at 10 µM was -5.7%.

`Cc1nccc(-c2ccccc2)c1C(=O)N1CCC2(CN(C)C(=O)O2)C1` (stereo not given): the cytotoxicity at 10 µM came to 4.77%.

Regarding `COc1ncccc1NC(=O)NC(C)c1nncn1C` (stereo not given), the cytotoxicity at 10 µM was -18.8%.

Turning to `Cc1nc(N2CCOCC2)nc2c1CCN(C(=O)NC1CCCC1)CC2`, the cytotoxicity at 10 µM turned out to be 3.41%.

In the case of `Nc1no[n+]([O-])c1C(=O)NCc1ccccn1`, the cytotoxicity at 10 µM is -2.02%.

As for `Cc1noc([C@@]23CCO[C@@H]2CCN(C(=O)c2sccc2C)C3)n1`, the cytotoxicity at 10 µM was -8.23%.

Take `CCc1c(C)nn(CC(=O)NC(C)c2n[nH]c(C)n2)c1C` (stereo not given): the cytotoxicity at 10 µM is -14.1%.

For `CC(Nc1ccc(C#N)cc1F)c1cccc(S(N)(=O)=O)c1` (stereo not given), the cytotoxicity at 10 µM was -3.86%.

As to `Cc1ccc(N2CCCC(NCc3sccc3C)C2)nn1` (stereo not given), the cytotoxicity at 10 µM was -3.8%.

As to `Cc1ccc(CNC(=O)CN(C)CC2CCN(CCO)CC2)s1`, the cytotoxicity at 10 µM worked out at 9.83%.
